Screens from PubChem BioAssay.
NR2E3 ag-1: NR2E3 agonists in two-hybrid cells, primary screen, cell-based, luminescence, CHO-S, Gal4-NCOR/VP16-NR2E3; luciferase; AID 602229, 2012; hit rate 0.35% among 360,000; Photoreceptor-specific nuclear receptor (Homo sapiens), Q9Y5X4; inhibition of corepressor binding, % at 3.98 µM;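 active = inhibition above the mean of all tested compounds plus 3 SD, cut at about 70% in these data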;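 also: higher means lower luciferase signal from less NR2E3 corepressor binding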
Rev-erbA mod: modulators of Rev-erb alpha DNA binding, primary screen, biochemical, FITC-DNA, fluorescence polarization, uHTS; AID 1259318, 2017; Nuclear receptor subfamily 1 group D member 1 (Homo sapiens), P20393; activity, % at 10 µM; Rev-erbα–FITC-DNA binding, 90 min; hit rate 0.79% among 370,000;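 active = activity above about 14%, limit read from the data; passing the limit was not always enough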
PG9 Ab binder: binders of HIV-1 gp120 antibody PG9, primary screen, biochemical, TR-FRET. TR-FRET gp120-PG9 antibody binding. hit rate 0.43% among 360,000. inhibition, % at 6.7 µM. HIV-1 gp120 / PG9 antibody interaction; in the data active = inhibition above about 8.5%
NR2E3 ag-2: inhibitors of NR2E3-RetCOR corepressor binding, primary screen, NR2E3 agonist project, biochemical, TR-FRET, GST-NR2E3, biotin-RetCOR; Photoreceptor-specific nuclear receptor (Homo sapiens), Q9Y5X4; 1536-well; inhibition of corepressor binding, % at 4.78 µM; hit rate 0.12% among 320,000; AID 2300, 2010;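 active = percent inhibition above the cutoff of mean plus 3 SD of all tested compounds, set per screening campaign, cut at about 20% in these data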
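Material – GST-tagged NR2E3 plus biotinylated RetCOR corepressor · Quantity – NR2E3 fusion 1.35 nM · Times – 5 h incubation at 4 °C · Medium – pH 7.5 Tris-based buffer · Technique – TR-FRET, Eu(K)-anti-GST donor, streptavidin-D2 acceptor, ex 340, em 617/671 nm · Benchmarks – high control biotin, low control 0.6% DMSO · Format – 1536-well plates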
MC4R barr agon: MC4R agonists recruiting beta-arrestin, primary screen, cell-based, luminescence, agonist arm of biased-ligand search. Melanocortin receptor 4 (Homo sapiens), P32245. U2OS MC4R beta-arrestin complementation; percent of melanotan II response, DMSO zero. activation, % at 8.9 µM. hit rate 0.98% among 360,000. AID 540308, 2011;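 active = activation above a per-plate cutoff, the mean activation of sample wells on that plate plus 3 SD, cut at about 8% in these data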
Target sequence (P32245 whole entry, looked up): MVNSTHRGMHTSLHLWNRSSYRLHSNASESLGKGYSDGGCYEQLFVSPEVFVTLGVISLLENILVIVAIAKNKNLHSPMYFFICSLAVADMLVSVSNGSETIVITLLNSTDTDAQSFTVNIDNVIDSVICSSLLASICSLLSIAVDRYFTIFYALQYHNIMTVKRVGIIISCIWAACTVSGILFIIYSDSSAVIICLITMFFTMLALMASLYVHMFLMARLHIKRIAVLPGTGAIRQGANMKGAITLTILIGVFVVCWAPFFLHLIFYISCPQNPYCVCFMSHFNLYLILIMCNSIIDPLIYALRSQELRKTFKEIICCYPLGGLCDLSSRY
MC4R antagonist: MC4R antagonists of cAMP signaling, primary screen, cell-based, TR-FRET, antagonist arm of biased-ligand search; Melanocortin receptor 4 (Homo sapiens), P32245; MC4R-expressing cells, MTII-stimulated cAMP, LANCE TR-FRET; inhibition, % at 6.5 µM; hit rate 0.48% among 360,000;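 active = inhibition above its plate's cutoff, the mean of tested wells on that plate plus 3 SD, cut at about 29% in these data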
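material = U2OS cells stably expressing human melanocortin 4 receptor (MC4R) | also added = Melanotan II challenge | dosing = single nominal compound dose of 6.5 µM | detection = TR-FRET with Eu-cAMP and labeled anti-cAMP, 671 nm | replication = singlicate | timing = compound 30 min, challenge 1 h, detection 1 h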
cAMP nonselect: nonselective cAMP signaling inhibitors, parental cells, counter-screen for MC4R biased antagonist project, cell-based, TR-FRET, U2OS, forskolin, triplicate | shares compounds with MC4R antagonist | LANCE TR-FRET | inhibition, % at 6.5 µM | hit rate 26% among 1,600;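 active = mean inhibition over triplicates above the low-control well mean plus 3 SD, set per campaign, cut at about 13% in these data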;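 also: signal is single emission at 671 nm which falls as cellular cAMP rises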
MC4R antag conf: MC4R cAMP antagonists, retest, confirmation, cell-based, TR-FRET. shares compounds with MC4R antagonist. MC4R-expressing cells, MTII-stimulated cAMP. inhibition, % at 6.5 µM. hit rate 27% among 1,600; in the data active = inhibition above about 29%
Large screens that a line does not name were inactive (follow-up assays come after a bar, where shown). Compounds with a hit are over-represented: about 2.7% of the library has one in this group of screens.

C[C@H]1CN([C@@H](C)CO)C(=O)c2cccc(NC(=O)Nc3ccc(C(F)(F)F)cc3)c2O[C@@H]1CN(C)Cc1ccc(Cl)c(Cl)c1	MC4R antagonist 41 (no result: NR2E3 ag-2) | cAMP nonselect inactive | MC4R antag conf inactive
CCn1cc(CCC(=O)NCc2cccc(OC)c2OC)c2ccccc21	MC4R antagonist 31 | cAMP nonselect inactive | MC4R antag conf inactive
CC1CN(Cc2cnc(Cl)s2)CC(C)O1 (centres undefined)	none (no result: NR2E3 ag-2)
O=[N+]([O-])c1cc(S(=O)(=O)C(F)(F)F)ccc1Sc1nc2ccccc2s1	MC4R antagonist 56 | cAMP nonselect inactive | MC4R antag conf 43
CN(C)S(=O)(=O)Nc1ccc2c(c1)OCO2	none (no result: PG9 Ab binder)
O=C(CS(=O)c1ccc(C(F)(F)F)cc1[N+](=O)[O-])Oc1ccc(Cl)cc1 (centres undefined)	MC4R antagonist 33 | cAMP nonselect inactive | MC4R antag conf inactive
COc1cc2sc3ccc(C#CC4(O)CCCCC4)cc3c(=O)c2cc1OC	none
Nc1nc(-c2cccs2)c(CC(=O)O)s1	none
CN1CCN(S(=O)(=O)c2ccc(NC(=S)NC(=O)c3ccccc3)cc2)CC1	none
COc1ccc(N2CCN(C(=O)c3ccc(CNS(=O)(=O)c4ccc(C)cc4)cc3)CC2)cc1	none
O=C(OCC(=O)N1CCCC1=O)c1nc(Cl)c(Cl)c(Cl)c1Cl	MC4R antagonist 29 | cAMP nonselect 23 | MC4R antag conf 47
CCC(C)Sc1ccc(-c2nc3ccc(C)cn3c2NCc2ccccc2)cc1OC (centres undefined)	MC4R antagonist 35 (no result: Rev-erbA mod, PG9 Ab binder) | cAMP nonselect 18 | MC4R antag conf 44
Cc1ccc(S(=O)(=O)Nc2ccc3cn[nH]c3c2)c(C)c1	none
COc1cc(OC)cc(Oc2ccc(S(=O)(=O)N3CCCCC3)cc2[N+](=O)[O-])c1	MC4R antagonist 30 | cAMP nonselect inactive | MC4R antag conf inactive
CCOC(=O)Cc1csc(NC(=O)Cc2cccs2)n1	none
Cc1ccc(N2CCN(C(=O)c3cccc([N+](=O)[O-])c3)CC2)cc1Cl	MC4R antagonist 33 | cAMP nonselect inactive | MC4R antag conf inactive
CCC(C(=O)OCC(=O)Nc1cc(Cl)ccc1Cl)c1ccccc1 (centres undefined)	none
O=[N+]([O-])c1cc(S(=O)(=O)C(F)(F)F)ccc1Sc1nc2ccccc2[nH]1	MC4R antagonist 30 | cAMP nonselect inactive | MC4R antag conf 40
COc1ccc(-c2cc(-c3nc4ccccn4c3NCc3ccccc3)ccc2OC)cc1	MC4R antagonist 37 (no result: NR2E3 ag-2) | cAMP nonselect inactive | MC4R antag conf 34
COC(=O)c1c(NC(=O)COC(=O)c2ccc(O)cc2)sc2c1CCCCC2	MC4R antagonist 30 | cAMP nonselect inactive | MC4R antag conf inactive
COc1ccc(C(C)=O)cc1Cn1c(=O)cc(C)[nH]c1=O	MC4R antagonist 30 | cAMP nonselect inactive | MC4R antag conf inactive
CC(C)NC(=O)C1CCN(C(=O)c2cc3sccc3n2Cc2ccc(F)cc2)CC1	MC4R antagonist 32 (no result: Rev-erbA mod, PG9 Ab binder) | cAMP nonselect inactive | MC4R antag conf inactive
COc1ccc(Br)cc1S(=O)(=O)N1CCOCC1	none
C[C@H](CO)N1C[C@H](C)[C@@H](CN(C)C(=O)Nc2ccc3c(c2)OCO3)Oc2c(NC(=O)Nc3ccc(C(F)(F)F)cc3)cccc2C1=O	MC4R antagonist 56 (no result: NR2E3 ag-2) | cAMP nonselect inactive | MC4R antag conf 30
O=S(=O)(c1ccc(Br)c2nsnc12)N1CCOCC1	MC4R antagonist 30 | cAMP nonselect inactive | MC4R antag conf inactive
COC(=O)c1ccccc1NC(=O)N1CCN(S(C)(=O)=O)CC1	MC4R antagonist 31 | cAMP nonselect inactive | MC4R antag conf inactive
CCOc1ccccc1C(=O)NC1CC2CCCC(C1)N2Cc1ccc(C)cc1 (centres undefined)	none
O=C1CCC(OCc2ccccc2)CCN1[C@H](CSc1ccccc1)Cc1ccccc1 (some centres undefined)	none (no result: NR2E3 ag-2, MC4R barr agon, MC4R antagonist)
CN(C)C(=O)c1cccc(-c2cnc3c(NC=O)cc(-c4cc(F)c(F)c(F)c4)cn23)c1	none (no result: NR2E3 ag-2)
CC(=O)Nc1ccc(S(=O)(=O)Oc2ccc(C(=S)N3CCC(O)CC3)cc2)cc1	none
C[C@H](CO)N1C[C@H](C)[C@@H](CN(C)C(=O)NC2CCCCC2)Oc2c(NC(=O)Nc3ccc(C(F)(F)F)cc3)cccc2C1=O	MC4R antagonist 30 (no result: NR2E3 ag-2) | cAMP nonselect inactive | MC4R antag conf inactive
Cc1ccccc1/C=N/Nc1nc2ccccc2c(=O)n1O	none
CC(=O)c1ccc(NC(=O)c2cc(S(=O)(=O)N3CCOCC3)ccc2C)cc1	none
CCCCNc1c(-c2ccc(OC)c(SC(C)CC)c2)nc2ccc(C)cn12 (centres undefined)	MC4R antagonist 36 (no result: NR2E3 ag-2) | cAMP nonselect 22 | MC4R antag conf 48
CCC(C)Sc1cc(-c2nc3ccc(C)cn3c2NCc2ccccc2)ccc1OC (centres undefined)	MC4R antagonist 47 | cAMP nonselect 27 | MC4R antag conf 78
CCOC(=O)c1ccc(NC(=O)N2CCN(c3cccc(OC)c3)CC2)cc1	MC4R antagonist 29 | cAMP nonselect inactive | MC4R antag conf inactive
CCS(=O)(=O)N1Cc2ccccc2CC1C(=O)N(C)Cc1ccc(OC)c(F)c1 (centres undefined)	MC4R antagonist 34 | cAMP nonselect inactive | MC4R antag conf inactive
CS(=O)(=O)N(CC(=O)N1CCCCC1)c1ccc(Cl)c(C(F)(F)F)c1	none
COc1ccc(Cc2noc(CN3CCN(Cc4cccc(Cl)c4)CC3)n2)cc1OC	MC4R antagonist 34 | cAMP nonselect 17 | MC4R antag conf inactive
CC(C)(C)c1csc(Sc2ncccc2[N+](=O)[O-])n1	none
